Test results reported in ChEMBL document CHEMBL3091373, “Phenylspirodrimanes with anti-HIV activity from the sponge-derived fungus Stachybotrys chartarum MXH-X73” (J Nat Prod, 2013).

Legend:
HEK-293T = test: Cytotoxicity against human 293T cells at 10 uM after 48 hrs; type: cell-based
Procedure, shortened: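 293T cells at the anti-HIV assay culture conditions (seeded 6 × 10^4 cells/well the day before), compound in DMSO incubated 48 h without virus; viability read with a cell proliferation assay kit.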

[1] = system: Human immunodeficiency virus 1; test: Antiviral activity against wild-type HIV-1 infected in HEK293T cells co-transfected with VSVG protein assessed as time required for 50% failure of viral replication at 10 uM by luciferase reporter gene assay; type: functional, HEK-293T
Procedure, shortened: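 Time-of-addition run: HEK 293T cells seeded 6 × 10^4/well, held overnight at 37 °C, then infected with VSVG/HIV-wt pseudoparticles (t = 0 at particle addition). Compounds added at a final 10 μM at 0, 2, 4, 6, 8, 10, 12, 14 or 16 h. Cells lysed 48 h post-infection and luciferase activity measured.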

[2] = system: Human immunodeficiency virus 1; test: Ratio of EC50 for HIV-1 expressing reverse transcriptase K103N/G190A double mutant to EC50 for wild-type HIV-1; type: functional
Procedure, shortened: (§1)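 Fold change, computed as the EC50 against each VSV-G-pseudotyped NNRTI-resistant RT-mutant HIV-1 divided by the EC50 against wild-type pseudovirus. Both EC50s come from the 293T single-cycle luciferase infection assay, with compound added 15 min before infection and read at 48 h.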

[3] = system: Human immunodeficiency virus 1; test: Ratio of EC50 for HIV-1 expressing reverse transcriptase K103N/V108I double mutant to EC50 for wild-type HIV-1; type: functional; procedure, shortened: as §1
[4] = system: Human immunodeficiency virus 1; test: Antiviral activity against HIV-1 expressing reverse transcriptase K103N mutant infected in human 293T cells co-transfected with VSVG protein assessed as inhibition of viral-replication incubated 15 mins prior to viral-infection measured after 48 hrs by luciferase reporter gene assay; type: functional, organism-based; conditions: Human immunodeficiency virus 1, HEK-293T
Procedure, shortened: (§2)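 VSV-G-pseudotyped single-cycle HIV made by Ca3(PO4)2 co-transfection of 293T cells with env-deficient pNL4-3.luc.R-E- (wild-type or RT mutant) vector; medium changed 16 h post-transfection, supernatant harvested at 48 h, filtered, diluted to 0.2 ng p24/mL. Target 293T cells seeded 6 × 10^4/well the day before; compounds in DMSO added 15 min pre-infection; luciferase of lysates read 48 h post-infection.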

[5] = system: Human immunodeficiency virus 1; test: Antiviral activity against HIV-1 expressing reverse transcriptase K103N/G190A double mutant infected in human 293T cells co-transfected with VSVG protein assessed as inhibition of viral-replication incubated 15 mins prior to viral-infection measured after 48 hrs by luciferase reporter gene assay; type: functional, organism-based; conditions: Human immunodeficiency virus 1, HEK-293T; procedure, shortened: as §2
[6] = system: Human immunodeficiency virus 1; test: Ratio of EC50 for HIV-1 expressing reverse transcriptase K103N mutant to EC50 for wild-type HIV-1; type: functional; procedure, shortened: as §1
[7] = system: Human immunodeficiency virus 1; test: Antiviral activity against wild-type HIV-1 infected in human 293T cells co-transfected with VSVG protein assessed as inhibition of viral-replication incubated 15 mins prior to viral-infection measured after 48 hrs by luciferase reporter gene assay; type: functional, organism-based; conditions: Human immunodeficiency virus 1, HEK-293T; procedure, shortened: as §2
[8] = target: Human immunodeficiency virus type 1 reverse transcriptase (Human immunodeficiency virus 1, UniProt Q72547); test: (§3) Inhibition of HIV-1 reverse transcriptase after 1 hr by spectrophotometry
Procedure, shortened: (§4)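 RNA-dependent DNA polymerase activity. Started with reverse transcriptase, 1 h at 37 °C. Product captured on streptavidin plate 1 h at 37 °C, TMB 15 min, stopped with H2SO4, OD450. Dose-response EC50.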

[9] = target: Human immunodeficiency virus type 1 reverse transcriptase (Human immunodeficiency virus 1) (UniProt Q72547); test: as §3; procedure, shortened: as §4
[10] = system: Human immunodeficiency virus 1; test: Ratio of EC50 for HIV-1 expressing reverse transcriptase K103N/P225H double mutant to EC50 for wild-type HIV-1; type: functional; procedure, shortened: as §1
[11] = system: Human immunodeficiency virus 1; test: Ratio of EC50 for HIV-1 expressing reverse transcriptase L100I/K103N double mutant to EC50 for wild-type HIV-1; type: functional; procedure, shortened: as §1
[12] = system: Human immunodeficiency virus 1; test: Antiviral activity against HIV-1 expressing reverse transcriptase L100I/K103N double mutant infected in human 293T cells co-transfected with VSVG protein assessed as inhibition of viral-replication incubated 15 mins prior to viral-infection measured after 48 hrs by luciferase reporter gene assay; type: functional, organism-based; conditions: Human immunodeficiency virus 1, HEK-293T; procedure, shortened: as §2
[13] = system: Human immunodeficiency virus 1; test: Antiviral activity against HIV-1 expressing reverse transcriptase K103N/V108I double mutant infected in human 293T cells co-transfected with VSVG protein assessed as inhibition of viral-replication incubated 15 mins prior to viral-infection measured after 48 hrs by luciferase reporter gene assay; type: functional, organism-based; conditions: Human immunodeficiency virus 1, HEK-293T; procedure, shortened: as §2
[14] = system: Human immunodeficiency virus 1; test: Antiviral activity against HIV-1 expressing reverse transcriptase K103N/P225H double mutant infected in human 293T cells co-transfected with VSVG protein assessed as inhibition of viral-replication incubated 15 mins prior to viral-infection measured after 48 hrs by luciferase reporter gene assay; type: functional, organism-based; conditions: Human immunodeficiency virus 1, HEK-293T; procedure, shortened: as §2

## C[C@@H]1CC[C@H]2C(C)(C)[C@H](O)CC[C@]2(C)[C@@]12Cc1c(O)cc3c(c1O2)CN(CCCCN1Cc2c(cc(O)c4c2O[C@]2(C4)[C@H](C)CC[C@H]4C(C)(C)[C@H](O)CC[C@@]42C)C1=O)C3=O
HEK-293T
  Activity: Non-toxic

## C[C@@H]1CC[C@H]2C(C)(C)[C@H](O)[C@H](O)C[C@]2(C)[C@@]12Cc1c(O)cc(CO[C@H]3O[C@H](CO)[C@@H](O)[C@H](O)[C@H]3O)c(C=O)c1O2
HEK-293T
  Activity: Non-toxic

## Cc1nnc(C(=O)NC(C)(C)c2nc(C(=O)NCc3ccc(F)cc3)c(O)c(=O)n2C)o1
[1]
  Time: 17.78 h

## Cc1cn([C@H]2C[C@H](N=[N+]=[N-])[C@@H](CO)O2)c(=O)[nH]c1=O [ZIDOVUDINE]
[1]
  Time: 11.59 h

## CC(=O)CN1Cc2c(cc(O)c3c2O[C@]2(C3)[C@H](C)CC[C@H]3C(C)(C)[C@H](O)CC[C@@]32C)C1=O
[2]
  Ratio EC50: 1.7
[3]
  Ratio EC50: 1.6
[4]
  EC50: 7 µM
[1]
  Time: 12.66 h
[5]
  EC50: 14.2 µM
[6]
  Ratio EC50: 0.8
[7]
  EC50: 8.4 µM
[8]
  EC50: 50 µM
[9]
  inhibition: Dose-dependent effect
[10]
  Ratio EC50: 0.7
[11]
  Ratio EC50: 2.8
[12]
  EC50: 23.8 µM
[13]
  EC50: 13.3 µM
[14]
  EC50: 6.2 µM
HEK-293T
  Activity: Non-toxic

## Cc1ccnc2c1NC(=O)c1cccnc1N2C1CC1 [NEVIRAPINE]
[4]
  EC50: 2.3 µM
[5]
  EC50: 51.9 µM
[7]
  EC50: 0.023 µM
[12]
  EC50: 3.3 µM
[13]
  EC50: 7.5 µM
[14]
  EC50: 23.3 µM

## C[C@@H]1CC[C@H]2C(C)(C)[C@H](O)CC[C@]2(C)[C@@]12Cc1c(O)cc3c(c1O2)CN(CCCCCN1Cc2c(cc(O)c4c2O[C@]2(C4)[C@H](C)CC[C@H]4C(C)(C)[C@H](O)CC[C@@]42C)C1=O)C3=O
HEK-293T
  Activity: Non-toxic

## COC(=O)[C@H](CCC(=O)O)N1Cc2c(cc(O)c3c2O[C@]2(C3)[C@H](C)CC[C@H]3C(C)(C)[C@H](O)CC[C@@]32C)C1=O
HEK-293T
  Activity: Non-toxic

## C[C@@H]1CC[C@H]2C(C)(C)[C@H](O)CC[C@]2(C)[C@@]12Cc1c(O)cc(CO)c(C=O)c1O2
HEK-293T
  Activity: Non-toxic

## O=C1Nc2ccc(Cl)cc2[C@@](C#CC2CC2)(C(F)(F)F)O1 [EFAVIRENZ]
[1]
  Time: 13.06 h

## C[C@@H]1CC[C@H]2C(C)(C)[C@H](O)CC[C@]2(C)[C@@]12Cc1c(O)cc3c(c1O2)CN([C@@H](CCC(=O)O)C(=O)O)C3=O
HEK-293T
  Activity: Non-toxic

## C[C@@H]1CC[C@H]2C(C)(C)[C@H](O)CC[C@]2(C)[C@@]12Cc1c(O)cc(CO[C@H]3O[C@H](CO)[C@@H](O)[C@H](O)[C@H]3O)c(C=O)c1O2
HEK-293T
  Activity: Non-toxic

## C[C@@H]1CC[C@H]2C(C)(C)[C@H](O)C(O)C[C@]2(C)[C@@]12Cc1c(O)cc(CO)c(C=O)c1O2 (some centres undefined)
HEK-293T
  Activity: Non-toxic

## Cc1cc(O)c2c(c1C=O)O[C@]1(C2)[C@H](C)CC[C@H]2C(C)(C)[C@H](O)CC[C@@]21C
HEK-293T
  Activity: Non-toxic

## COC(=O)CC[C@@H](C(=O)O)N1Cc2c(cc(O)c3c2O[C@]2(C3)[C@H](C)CC[C@H]3C(C)(C)[C@H](O)CC[C@@]32C)C1=O
HEK-293T
  Activity: Non-toxic
